ChEMBL document CHEMBL3259659, “Polyisoprenylated methylated protein methyl esterase: a putative biomarker and therapeutic target for pancreatic cancer” (Eur J Med Chem, 2014)
Calls of active or inactive are those of the source. The calls are words filed in the database; no cut-off is given here.

Tests used:
[1] = Lipophilicity, log D of the compound; type: physicochemical; conditions: octanol/water
[2] = (§1) Inhibition of PMPMEase (unknown origin) using RD-PNB as substrate incubated for 15 mins prior to substrate addition measured after 2 hrs by RP-HPLC analysis; parameters: species or system Homo sapiens
Outline: (§2)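 Enzyme (1 μg) preincubated 15 min with inhibitor (1–1000 μM, dissolved in water), then RD-PNB (1 mM, in DMSO) added. Incubated 2 h at 37°C in 100 mM Tris-HCl pH 7.4, stopped with methanol, centrifuged. Supernatant analysed by RP-HPLC with UV detection at 260 nm. IC50 by nonlinear regression; Ki derived from previously reported RD-PNB kinetics.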

Homo sapiens = species: Homo sapiens; experiment: as §1; outline: as §2
[3] = (§3) Cytotoxicity against human MIAPaCa2 cells harboring K-Ras mutant oncogene after 48 hrs by fluorescence assay; type: functional, cell-based; conditions: MIA PaCa-2, 48 h
Outline: (§4)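 Cells from ATCC, kept at 37°C in 5% CO2 to about 80% confluence, trypsinized and plated at 1×10^4 cells/well in medium with 5% FBS. Treated with PCAIs 0–20 μM for 48 h. Viability by resazurin (0.02% in Dulbecco PBS, 20 μL added), fluorescence read after 2 h at ex 560/em 590 nm. EC50 by nonlinear regression of concentration-response.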

MIA PaCa-2 [4] = experiment: as §3; type: functional, cell-based; outline: as §4
[5] = (§5) Cytotoxicity against human BxPC3 cells after 48 hrs by fluorescence assay; type: functional, cell-based; conditions: BXPC-3, 48 h; outline: as §4
BXPC-3 [6] = experiment: as §5; type: functional, cell-based; outline: as §4
MIA PaCa-2 [7] = experiment: Cytotoxicity against human MIAPaCa2 cells harboring K-Ras mutant oncogene at 20 uM after 24 to 72 hrs by fluorescence assay; type: functional, cell-based
Outline: (§6)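 Same viability method: cells plated at 1×10^4 cells/well in 5% FBS medium, exposed to 20 μM PCAI for 24, 48 and 72 h. Resazurin (0.02% in Dulbecco PBS) added, fluorescence ex 560/em 590 nm read 2 h later.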

BXPC-3 [8] = experiment: Cytotoxicity against human BxPC3 cells at 20 uM after 24 to 72 hrs by fluorescence assay; type: functional, cell-based; outline: as §6
MIA PaCa-2 [9] = experiment: Induction of apoptosis in human MIAPaCa2 cells harboring K-Ras mutant oncogene at 0.5 to 2 uM after 48 hrs by acridine orange/ethidium bromide staining-based fluorescence microscopy; type: functional, cell-based
Outline: (§7)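 5×10^4 MIA PaCa-2 cells cultured in chamber slide wells and treated 48 h at 0.5, 1 and 2 μM in 5% FBS. Stained with acridine orange/ethidium bromide (10 μg/mL). Imaged by fluorescence microscopy (x40 objective, 480/30 nm excitation). Green intact nuclei scored as viable; bright green fragmented nuclei as early apoptotic; orange-red condensed nuclei as apoptotic.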

MIA PaCa-2 [10] = experiment: Induction of apoptosis in human MIAPaCa2 cells harboring K-Ras mutant oncogene assessed as viable cells at 1 uM after 48 hrs by acridine orange/ethidium bromide staining-based fluorescence microscopy; type: functional, cell-based; outline: as §7
MIA PaCa-2 [11] = experiment: Induction of apoptosis in human MIAPaCa2 cells harboring K-Ras mutant oncogene assessed as early apoptotic cells at 2 uM after 48 hrs by acridine orange/ethidium bromide staining-based fluorescence microscopy; type: functional, cell-based; outline: as §7

| logD [1] | Ki [2] [µM] | Activity (Homo sapiens) | SMILES | EC50 [3] [µM] | Activity (MIA PaCa-2 [4]) | EC50 [5] [µM] | Activity (BXPC-3 [6]) | Activity (MIA PaCa-2 [7]) | Activity (BXPC-3 [8]) | Activity (MIA PaCa-2 [9]) | Activity (MIA PaCa-2 [10]) | Activity (MIA PaCa-2 [11]) |
| --- | --- | --- | --- | --- | --- | --- | --- | --- | --- | --- | --- | --- |
| 4.48 | 11.2 | Dose-dependent effect | CC(C)=CCC/C(C)=C/CC/C(C)=C/CSC[C@H](NC(=O)CCCCCN1CCCC1)C(=O)NC1CCCCC1 | 5.6 | Dose-dependent effect | 12.7 | Dose-dependent effect |  |  |  |  |  |
| 3.82 | 20 | Dose-dependent effect | CC(C)=CCC/C(C)=C/CC/C(C)=C/CSC[C@H](NC(=O)CCCCCN1CCN(C)CC1)C(=O)N1CCCC1 | 6 | Dose-dependent effect | 3.2 | Dose-dependent effect |  |  |  |  |  |
| 6.03 |  |  | CC(C)=CCC/C(C)=C/CC/C(C)=C/CSc1ccccc1C(N)=O | > 20 |  | > 20 |  | inactive | inactive |  |  |  |
| 3.76 | 11 | Dose-dependent effect | CC(C)=CCC/C(C)=C/CC/C(C)=C/CSC[C@H](NC(=O)CCCCCN1CCCC1)C(=O)N1CCCCC1 | 12.4 | Dose-dependent effect | 8.7 | Dose-dependent effect |  |  |  |  |  |
| 3.31 | 9.7 | Dose-dependent effect | CC(C)=CCC/C(C)=C/CC/C(C)=C/CSC[C@H](NC(=O)CCCCCN1CCCC1)C(=O)N1CCCC1 | 10.8 | Dose-dependent effect | 6.5 | Dose-dependent effect |  |  |  |  |  |
| 4.27 | 13 | Dose-dependent effect | CC(C)=CCC/C(C)=C/CC/C(C)=C/CSC[C@H](NC(=O)CCCCCN1CCN(C)CC1)C(=O)N1CCCCC1 | 14.3 | Dose-dependent effect | 8.8 | Dose-dependent effect |  |  |  |  |  |
| 5.88 | 15.2 | Dose-dependent effect | CC(C)=CCC/C(C)=C/CC/C(C)=C/CSC[C@H](NC(=O)CCCCCN1CCN(C)CC1)C(=O)NC1CCCCCCC1 | 2.5 | Dose-dependent effect | 7.5 | Dose-dependent effect |  |  | Active | inactive | Active |
| 5.37 | 11.9 | Dose-dependent effect | CC(C)=CCC/C(C)=C/CC/C(C)=C/CSC[C@H](NC(=O)CCCCCN1CCCC1)C(=O)NC1CCCCCCC1 | 1.9 | Dose-dependent effect | 4 | Dose-dependent effect |  |  |  |  |  |
| 3.43 |  |  | CC(C)=CCC/C(C)=C/CC/C(C)=C/CSc1ccccc1C(=O)O [SALIRASIB] | > 20 |  | > 20 |  | inactive | inactive |  |  |  |
| 4.93 | 11.6 | Dose-dependent effect | CC(C)=CCC/C(C)=C/CC/C(C)=C/CSC[C@H](NC(=O)CCCCCN1CCCC1)C(=O)NC1CCCCCC1 | 6.8 | Dose-dependent effect | 5.8 | Dose-dependent effect |  |  |  |  |  |
| 4.99 | 16.9 | Dose-dependent effect | CC(C)=CCC/C(C)=C/CC/C(C)=C/CSC[C@H](NC(=O)CCCCCN1CCN(C)CC1)C(=O)NC1CCCCC1 | 5.9 | Dose-dependent effect | 12 | Dose-dependent effect |  |  |  |  |  |
| 4.04 | 3.7 | Dose-dependent effect | CC(C)=CCC/C(C)=C/CC/C(C)=C/CSC[C@H](NC(=O)CCCCCN1CCCC1)C(=O)NC1CCCC1 | 3.2 | Dose-dependent effect | 6.8 | Dose-dependent effect |  |  |  |  |  |
| 5.44 | 17.6 | Dose-dependent effect | CC(C)=CCC/C(C)=C/CC/C(C)=C/CSC[C@H](NC(=O)CCCCCN1CCN(C)CC1)C(=O)NC1CCCCCC1 | 2.7 | Dose-dependent effect | 6.2 | Dose-dependent effect |  |  |  |  |  |
| 3.15 | 17.5 | Dose-dependent effect | CC(C)=CCC/C(C)=C/CC/C(C)=C/CSC[C@H](NC(=O)CCCCCN1CCCC1)C(=O)NC1CC1 | > 20 | Dose-dependent effect | > 20 | Dose-dependent effect |  |  |  |  |  |
| 4.55 | 10.1 | Dose-dependent effect | CC(C)=CCC/C(C)=C/CC/C(C)=C/CSC[C@H](NC(=O)CCCCCN1CCN(C)CC1)C(=O)NC1CCCC1 | 10.9 | Dose-dependent effect | > 20 | Dose-dependent effect |  |  |  |  |  |
| 3.66 | 13.8 | Dose-dependent effect | CC(C)=CCC/C(C)=C/CC/C(C)=C/CSC[C@H](NC(=O)CCCCCN1CCN(C)CC1)C(=O)NC1CC1 | 10.4 | Dose-dependent effect | 6.3 | Dose-dependent effect |  |  |  |  |  |
